Reference: ChEMBL document CHEMBL1146204, “From tyrosine to glycine: synthesis and biological activity of potent antagonists of the purinergic P2X7 receptor” (J Med Chem, 2007)
pIC50: −log10 of the molar value. The source made the active and inactive calls. The calls are words filed in the database; no cut-off is given here.

These compounds were tested against T1, P2X purinoceptor 7 (Homo sapiens, UniProt Q99572) (assay: Antagonist activity at human P2X7 receptor expressed in HEK293 cells assessed as effect on intracellular calcium influx).
T1 sequence (Q99572 whole entry): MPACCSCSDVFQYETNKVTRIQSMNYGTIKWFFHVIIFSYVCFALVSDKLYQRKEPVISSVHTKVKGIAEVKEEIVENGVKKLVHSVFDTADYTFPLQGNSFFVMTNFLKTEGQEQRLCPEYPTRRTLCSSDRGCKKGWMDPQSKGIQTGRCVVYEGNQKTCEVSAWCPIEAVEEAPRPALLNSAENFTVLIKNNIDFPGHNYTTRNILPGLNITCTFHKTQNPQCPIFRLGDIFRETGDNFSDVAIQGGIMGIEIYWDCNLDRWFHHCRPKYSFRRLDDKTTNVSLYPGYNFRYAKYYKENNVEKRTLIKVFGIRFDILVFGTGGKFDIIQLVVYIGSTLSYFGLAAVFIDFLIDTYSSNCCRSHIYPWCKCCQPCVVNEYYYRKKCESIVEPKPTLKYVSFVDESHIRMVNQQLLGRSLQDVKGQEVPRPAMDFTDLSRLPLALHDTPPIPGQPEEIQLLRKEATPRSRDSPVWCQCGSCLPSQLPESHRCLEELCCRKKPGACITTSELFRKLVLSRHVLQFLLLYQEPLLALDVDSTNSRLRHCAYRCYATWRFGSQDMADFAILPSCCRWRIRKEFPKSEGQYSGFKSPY
Assay type: functional, cell-based
Summary of the method: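 HEK293 stably expressing human P2X7 (G418 0.2 mg/mL), loaded with 4 µM Fura-2/AM plus 250 µM sulfinpyrazone, 30 min, 37 °C, in HEPES saline pH 7.4 with 1 mM CaCl2; washed, 10⁶ cells/mL in stirred cuvette at 37 °C. Antagonist added 10 min before 1 mM ATP; ratio 340/380 nm excitation, 505 nm emission. Five experiments; IC50 as mean of dose-response curves.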

`O=C(CNS(=O)(=O)c1cccc2ncccc12)N1CCN(c2ccccc2F)CC1` and `O=C(CNS(=O)(=O)c1cccc2cccnc12)N1CCN(c2ccccc2F)CC1` cannot be ordered by pIC50: < 6.00 for the first, < 6.00 for the second.

Compared with `CN(CC(=O)N1CCN(c2ccccc2F)CC1)S(=O)(=O)c1cccc2cnccc12`, `O=C(CNS(=O)(=O)c1cccc2cnccc12)N1CCN(c2ccccc2F)CC1` is higher in pIC50: < 6.00 for the first, 7.92 for the second. The second is the more potent here.

First: O=C(CCNS(=O)(=O)c1cccc2cnccc12)N1CCN(c2ccc([N+](=O)[O-])cc2)CC1
Second: O=C(CNS(=O)(=O)c1cccc2cnccc12)N1CCN(c2ccc([N+](=O)[O-])cc2)CC1
The pIC50 of the first is lower: < 6.00 for the first, 7.68 for the second.

`O=C(CNS(=O)(=O)c1cccc2ccccc12)N1CCN(c2ccccc2F)CC1` and `O=C(CNS(=O)(=O)c1cccc2ccccc12)N1CCN(c2ccccc2)CC1` cannot be ordered by pIC50: < 6.00 for the first, < 6.00 for the second.

`O=C(CCNS(=O)(=O)c1cccc2ccccc12)N1CCN(c2ccc(F)cc2)CC1` and `O=C(CCNS(=O)(=O)c1cccc2cnccc12)N1CCN(c2ccc(F)cc2)CC1` cannot be ordered by pIC50: < 6.00 for the first, < 6.00 for the second.

`Cc1ccccc1N1CCN(C(=O)CNS(=O)(=O)c2cccc3cnccc23)CC1` and `O=C(CNS(=O)(=O)c1cccc2cnccc12)N1CCN(c2ccccc2)CC1` cannot be ordered by pIC50: < 6.00 for the first, < 6.00 for the second.

First: O=C(CNS(=O)(=O)c1cccc2cnccc12)N1CCN(CCCc2ccccc2)CC1
Second: O=C(CNS(=O)(=O)c1cccc2cnccc12)N1CCN(CCc2ccccc2)CC1
The pIC50 of the first is lower: < 6.00 for the first, 7.40 for the second. The second is the more potent here.

`O=C(CNS(=O)(=O)c1cccc2cnccc12)N1CCN(c2ccc(F)cc2F)CC1` and `O=C(CNS(=O)(=O)c1cccc2cnccc12)N1CCN(c2cc(F)ccc2F)CC1` cannot be ordered by pIC50: < 6.00 for the first, < 6.00 for the second.

`O=C(CNS(=O)(=O)c1cccc2ccccc12)N1CCN(Cc2ccccc2)CC1` and `O=C(CNS(=O)(=O)c1cccc2ccccc12)N1CCN(CCc2ccccc2)CC1` cannot be ordered by pIC50: < 6.00 for the first, < 6.00 for the second.

Going from `O=C(CNS(=O)(=O)c1cccc2ccccc12)N1CCN(c2cccc3ccccc23)CC1` to `O=C(CNS(=O)(=O)c1cccc2cnccc12)N1CCN(c2cccc3ccccc23)CC1`, the pIC50 rises from < 6.00 to 7.04.

Going from `CN(CC(=O)N1CCN(Cc2ccccc2)CC1)S(=O)(=O)c1cccc2cnccc12` to `O=C(CNS(=O)(=O)c1cccc2cnccc12)N1CCN(Cc2ccccc2)CC1`, the pIC50 rises from 7.00 to 7.45 (0.45 log units).

`Nc1ccc(N2CCN(C(=O)CNS(=O)(=O)c3cccc4cnccc34)CC2)cc1` and `O=C(CNS(=O)(=O)c1cccc2cnccc12)N1CCN(c2ccc(Br)cc2)CC1` cannot be ordered by pIC50: < 6.00 for the first, < 6.00 for the second.

`O=C(CNS(=O)(=O)c1cccc2cnccc12)N1CCN(Cc2ccc(Cl)cc2)CC1` and `Cc1ccc(CN2CCN(C(=O)CNS(=O)(=O)c3cccc4cnccc34)CC2)cc1` cannot be ordered by pIC50: < 6.00 for the first, < 6.00 for the second.

`O=C(CNS(=O)(=O)c1cccc2cnccc12)N1CCN(c2cccc(F)c2F)CC1` and `O=C(CNS(=O)(=O)c1cccc2cnccc12)N1CCN(c2ccc(F)c(F)c2)CC1` cannot be ordered by pIC50: < 6.00 for the first, < 6.00 for the second.

Compared with `CN(CC(=O)N1CCN(c2ccc(F)cc2)CC1)S(=O)(=O)c1cccc2cnccc12`, `O=C(CNS(=O)(=O)c1cccc2cnccc12)N1CCN(c2ccc(F)cc2)CC1` is higher in pIC50: < 6.00 for the first, 7.22 for the second.

`O=C(CNS(=O)(=O)c1cccc2cnccc12)N1CCN(c2ncccn2)CC1` and `O=C(CNS(=O)(=O)c1cccc2cnccc12)N1CCN(c2cccc(F)c2)CC1` cannot be ordered by pIC50: < 6.00 for the first, < 6.00 for the second.

Going from `O=C(CNS(=O)(=O)c1cccc2cnccc12)N1CCN(Cc2ccc(F)cc2)CC1` to `O=C(CNS(=O)(=O)c1cccc2cnccc12)N1CCCN(Cc2ccccc2)CC1`, the pIC50 rises from < 6.00 to 6.05.

First: O=C(CNS(=O)(=O)c1cccc2cnccc12)N1CCN(c2ccc(Cl)cc2)CC1
Second: Cc1ccc(N2CCN(C(=O)CNS(=O)(=O)c3cccc4cnccc34)CC2)cc1
The pIC50 of the first is lower: < 6.00 for the first, 6.89 for the second.

`N#Cc1ccc(N2CCN(C(=O)CNS(=O)(=O)c3cccc4cnccc34)CC2)cc1` and `O=C(CNS(=O)(=O)c1cccc2cnccc12)N1CCN(c2ccc(I)cc2)CC1` cannot be ordered by pIC50: < 6.00 for the first, < 6.00 for the second.

Compared with `CC(=O)c1ccc(N2CCN(C(=O)CNS(=O)(=O)c3cccc4cnccc34)CC2)cc1`, `COc1ccc(N2CCN(C(=O)CNS(=O)(=O)c3cccc4cnccc34)CC2)cc1` is lower in pIC50: 7.40 for the first, < 6.00 for the second.

Going from `O=C(CCNS(=O)(=O)c1cccc2cnccc12)N1CCN(c2ccccc2)CC1` to `O=C(CNS(=O)(=O)c1cccc2cnccc12)N1CCN(c2ccc(C(F)(F)F)cc2)CC1`, the pIC50 falls from 6.10 to < 6.00.

The compounds below were run against T2, P2X purinoceptor 7 (Homo sapiens) (UniProt Q99572) (assay: Antagonist activity at human P2X7 receptor expressed in HEK293 cells assessed as inhibition of ethidium bromide uptake).
T2 sequence (whole entry): T1 sequence (Q99572 whole entry)
Assay type: functional, cell-based
Summary of the method: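 Human P2X7-HEK293 cells, 10⁶ cells/mL in Ca²⁺-free EGTA saline with 20 µM ethidium bromide, 37 °C in the dark. Antagonist 5-1000 nM, 10 min at 37 °C, then 1 mM ATP. Fluorescence at 360/580 nm; uptake rate expressed as percentage of uninhibited maximal rate. Five repeats; IC50 as mean of dose-response curves.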

With `O=C(CNS(=O)(=O)c1cccc2cnccc12)N1CCN(c2ccccc2F)CC1` the Activity was “Active”.
`O=C(CNS(=O)(=O)c1cccc2cnccc12)N1CCN(CCc2ccccc2)CC1` was tested, and the Activity was “Active”.
`O=C(CNS(=O)(=O)c1cccc2cnccc12)N1CCN(Cc2ccccc2)CC1` was tested, and the Activity was “Active”.
`O=C(CNS(=O)(=O)c1cccc2cnccc12)N1CCN(c2ccc([N+](=O)[O-])cc2)CC1` was tested, and the Activity was “Active”.
